Test results from PubChem BioAssay.
Unmarked numbers belong to inactive results. Inconclusive results are not listed. The source made the active and inactive calls.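 Rule for the calls, unless noted: active = RAM network inhibition above 8.4% in each of two replicates, 3 SD over the compound average; inconclusive = above 8.4% inhibition in only one replicate; inactive = 8.4% inhibition or less in each replicate.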

Key:
[1] = S. cerevisiae growth inhibition in permissive medium (OD615), pilot counter-assay for S. cerevisiae lifespan shortening project, permissive growth control (AID 705;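 active = growth inhibition above 25% in both replicates, a cutoff set 3 SD above the mean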); conditions: OD615, 24 h, at 10 µM, hits give high values
Outline: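 Material: engineered DeaD yeast; Compound: one dose 10 µM, DMSO 0.25% final; Detection: absorbance (optical density) at 615 nm; Buffer or medium: permissive raffinose/galactose medium; Timing: 24 h exposure, 30 °C.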

[2] = S. cerevisiae growth inhibition in restrictive medium, OD615, pilot screen, restrictive growth control, yeast lifespan reduction project (AID 706;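 active = growth inhibition above a set limit, 3 SD over mean compound inhibition, in both replicates, cut at about 43% in these data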;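 note: modified DeaD lifespan yeast strain shifted to restrictive glucose medium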); conditions: OD615, 48 h, at 10 µM, hits give high values
Outline: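 Buffer or medium: restrictive glucose medium (CSMM-D); test system: modified S. cerevisiae; doses: single dose of 10 µM compound final, 0.25% DMSO; schedule: 48 h compound exposure at 30 °C; detection: absorbance (optical density) measured at 615 nm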

[3] = doxorubicin toxicity protection in MRP-1 cells – H69AR cells, CellTiter-Glo, duplicate, MRP-1 activator project, pilot screen (AID 807;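 active = viability increase at or above a cutoff of the median across tested compounds plus 3 SD, cut at about 8.5% in these data, passing the limit was not always enough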;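 note: compound pretreatment 18-22 h then 72 h combined with doxorubicin; 0% = doxorubicin alone and 100% = vehicle without doxorubicin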); conditions: H69AR viability with doxorubicin, CellTiter-Glo luminescence; at 10 µM; hits give high values
[4] = viability of PTEN-null HCT116 cells – cell-based, HCT116 clonal line, CellTiter-Glo, pilot screen (AID 824;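 active = viability at or below 27.92% in each of two runs, the all-compound median minus 4 SD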;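 note: 0% = 20 µM Hyamine control and 100% = vehicle cell control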); conditions: HCT116 PTEN-deleted viability, 60 h, at 10 µM, hits give low values
[5] = RAM pathway blockade in budding yeast – dse1pr::URA3 reporter, 5-FOA selection, pilot screen (AID 869;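 active = inhibition over a set limit, the all-compound mean plus 3 SD, in both replicate runs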;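 note: 0% = DMSO wells with no growth and 100% = 10 µM 1-NA-PP1 with full growth; RAM network block rescues cells from 5-FOA so hits raise OD615 growth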); conditions: S. cerevisiae dse1pr::URA3 5-FOA growth, OD615, 2 d; at 10 µM; hits give high values; strain carries analog-sensitive mutant Cbk1 kinase
[6] = RAM signaling pathway blockade in yeast – S. cerevisiae, Pdr1DBD-CYC8 efflux-inhibited sensitized strain, primary screen (AID 1298);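 note: 0% = DMSO untreated cells without growth and 100% = 10 µM 1-NA-PP1 full growth; higher means more yeast growth rescued from 5-FOA killing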; conditions: S. cerevisiae cbk1-as DSE1-URA3 strain, 5-FOA growth OD615, 2 d; at 50 µM; hits give high values

Structure (SMILES) | growth inhibition [1] [%] | growth inhibition [2] [%] | viability increase [3] [%] | viability [4] | inhibition [5] [%] | RAM network inhibition [6] [%]
COc1ccc(S(=O)(=O)N2CCC(C(=O)N3CCN(c4ccccc4OC)CC3)CC2)cc1 | -8.7 | -3.36 | -2.71 | 86.8% | -0.505 | 0
CCS(=O)(=O)C(=C(Nc1ccc(OC)cc1)Nc1ccc(OC)cc1)S(=O)(=O)CC | -3.28 | 4.84 | -0.19 | 95.3% | 0.04 | 7.21
COc1ccc(S(=O)(=O)N2CCCCC2C(=O)O)cc1OC (stereo not given) | -7 | -10.8 | -0.69 | 101% | 2.17 | 5.22
c1coc(CNc2c3c(nc4ncnn24)CCCC3)c1 | 0.96 | 6.76 | -1.88 | 93.1% | -0.155 | 1.39
CCCC(=O)Nc1cccc(C(=O)Nc2nccs2)c1 | -9.54 | 0.885 | 0.65 | 102% | 0.285 | 0.41
O=C(CN(C1CCCCC1)S(=O)(=O)c1ccccc1)N1CCCC1 | -9.43 | -3.8 | -2.08 | 100% | 0.885 | 2.77
O=C(NCc1cccc(F)c1)c1noc2c1CCCC2 | -12.1 | -19.5 | -4.68 | 32.7% | 0.33 | 3.14
Cn1c(C(=O)NCCCN2CCN(c3ccccc3F)CC2)cc2c(=O)n(C)c3ccccc3c21 | -3.28 | -4.87 | -8.02 | 54.9% | 0.6 | 0.96
COc1ccc(C(=O)NC(C)c2nc3ccccc3[nH]2)cc1OC (stereo not given) | -9.91 | -3.65 | -1.84 | 97.9% | 2.15 | 4.78
Cc1ccsc1C(=O)OCC(=O)c1cc2ccccc2o1 | -18.1 | -10.8 | -2.86 | 97.3% | 1.28 | 1.03
CCOC(=O)C1CCN(C(=O)c2cn(C)c(=O)c3cc(OC)c(OC)cc23)CC1 | -3.38 | -10.2 | -4.21 | 98% | 1 | 3.95
Cc1c(C(=O)NCC2CCCO2)oc2ccc(S(=O)(=O)N3CCCC3)cc12 (stereo not given) | -6.79 | -3.9 | -2.38 | 91.6% | 2 | 1.44
O=C(Nc1cccc(F)c1)Nc1ccccn1 | -10.9 | -7.43 | -3.54 | 88.1% | 0.385 | -0.16
O=C(CN1C(=O)c2ccccc2S1(=O)=O)N1CCN(c2ccccc2F)CC1 | 0.11 | 5.53 | -3.37 | 101% | 2.07 | 2.92
COc1ccc(N2C(=O)CCC(C(=O)N3CCCCCC3)C2c2ccc(OC)c(OC)c2)cc1 (stereo not given) | -2.31 | 12.9 | -1.38 | 99% | 0.735 | 4.47
CCn1nc(C(=O)NC2=NCCS2)c2ccccc2c1=O | 9.05 | -1.14 | -2.76 | 104% | 1.19 | 3.32
CCOCCCNC(=O)C(c1ccc(Cl)cc1)N1CCC2(CC1)OCCO2 (stereo not given) | -11.4 | -20.9 | -1.08 | 98% | 1.17 | 1.59
COc1ccccc1C(=O)C(O)c1ccccc1OC (stereo not given) | -8.34 | 0.335 | 0.03 | 94.4% | 0.755 | 5.17
Cc1cccc(NC(=O)CS(=O)(=O)c2cn(C)c3ccccc23)c1C | -8.09 | -5.75 | -3.27 | 96.5% | 1.46 | 3.02
CCNc1nc(-c2ccc(Cl)cc2)cs1 | 1.33 | 0.05 | -1.74 | 84.4% | -0.24 | -0.26

Structure (SMILES) | growth inhibition [1] [%] | growth inhibition [2] [%] | viability increase [3] [%] | viability [4] | inhibition [5] [%] | RAM network inhibition [6] [%]
Cc1ccc(C(=O)NCCNC(=O)CN2CCCC2)cc1 | -7.48 | 3.55 | -0.66 | 103% | 2.21 | 5.7
CCSc1nc2ccccc2n1CC(=O)N1CCOCC1 | -4.23 | 1.08 | -3.2 | 92.4% | 0.915 | 0.98
Cc1nc2nc(SCC(=O)N3CCOCC3)nn2c(C)c1Cc1ccccc1 | -0.01 | 1.59 | -3.4 | 95.5% | 1.7 | 0.77
Cc1ccc(S(=O)(=O)c2nc(-c3ccc(F)cc3)oc2SCC(=O)NCC2CCCO2)cc1 (stereo not given) | 8.03 | -4.51 | -7.96 | 15.3% (active) | 0.69 | 10.9
CCOC(=O)c1c(NC(=O)OC)sc(C(=O)N(CC)CC)c1C | -14.6 | -12.4 | -1.31 | 93% | 1.47 | 1.79
COCCNS(=O)(=O)c1ccc2c(c1)C(=O)c1cc(S(=O)(=O)NCCOC)ccc1-2 | -1.33 | 0.015 | -0.81 | 96.4% | 2.15 | 3.45
O=C(c1ccc(CN2CCOCC2)cc1)N1CCC(Cc2ccccc2)CC1 | -5.94 | -3.29 | -0.71 | 93.1% | 1.29 | 9.1
CCOC(=O)c1ccc(NC(=O)c2cccc(S(=O)(=O)N3CCOCC3)c2)cc1 | -9.14 | -4.13 | -0.35 | 57.2% | 2.96 | 7.23
CN(C)c1ccc(C(=O)Nc2ccc(S(=O)(=O)NC3=NCCCCC3)cc2)cc1 | -6.28 | -8.65 | -3.44 | 99.4% | 1.61 | 3.12
COc1cc2c(C(=O)N3CCN(Cc4ccc5c(c4)OCO5)CC3)cn(C)c(=O)c2cc1OC | -8.34 | -4.51 | -6.92 | 95.6% | 0.85 | 1.29
Cc1c(C)[n+](=O)c(-c2ccc(F)cc2)c(C)n1[O-] | -1.22 | 3.79 | -3.29 | 98.3% | 0.535 | 4.01
c1cncc(CNc2nc(N3CCOCC3)nc(N3CCOCC3)n2)c1 | -10.4 | 1.83 | -2.97 | 91.8% | 1.27 | 1.95
CCOc1ccc(-n2c(SCC(=O)Nc3cc(C)on3)nc3c([nH]c4ccccc43)c2=O)cc1 | -16.7 | -15.4 | -6.08 | 55.3% | 0.94 | 5.59
COc1ccc(CNC(=O)CSc2nnnn2-c2ccc(O)cc2)cc1 | -0.35 | -9.08 | -4.35 | 98.6% | 2.5 | 3.74
c1ccc(-c2noc(-c3cccnc3)n2)cc1 | 5.9 | 2.4 | -3.8 | 95.2% | -0.04 | 3.95
CC(=O)N1CCN(S(=O)(=O)c2ccc(C)cc2)C1c1ccc(N(C)C)cc1 (stereo not given) | 4.58 | 1.53 | -2.16 | 97.1% | 1.61 | 4.14
C=C(C)Cn1c(CCCNC(=O)CC)nc2ccccc21 | -5.08 | 14.8 | -1.27 | 96% | 1.54 | -0.92
COc1ccc(C2=[N+]([O-])C(C)(C)N(O)C2(C)C)cc1 | -8.58 | 12.9 | -1.34 | 100% | 1.38 | 0.67
COc1cc(C)c(C(C)C)cc1S(=O)(=O)n1cnc(C)c1 | 0.115 | 6.4 | -3.58 | 37.8% | 0.425 | 4.02
Cc1csc(NC(=O)NC2(C(F)(F)F)Oc3ccccc3O2)n1 | -6.66 | 0.47 | -6.08 | 84.3% | 0.995 | 5.12
